# Source: ChEMBL document CHEMBL1932939, “Synthesis and cytotoxic evaluation of thiourea and N-bis-benzothiazole derivatives: a novel class of cytotoxic agents” (Bioorg Med Chem Lett, 2012)
# Assays:
# U-937 = test: Cytotoxicity against human U937 cells after 48 hrs by MTT assay; format: functional, cell-based
# In short: (§1)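 IC50 is taken as the concentration that gives a 50% drop in cell number relative to control cultures grown without inhibitor. Etoposide serves as the standard positive-control drug.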
# THP-1 [1] = test: Cytotoxicity against human THP1 cells after 48 hrs by MTT assay; format: functional, cell-based; settings: THP-1, 48 h; in short: as §1
# B16-F10 = test: Cytotoxicity against mouse B16F10 cells after 48 hrs by MTT assay; format: functional, cell-based; settings: B16-F10, 48 h; in short: as §1
# THP-1 [2] = test: Ratio of IC50 for human U937 cells to IC50 for human THP1 cells after 48 hrs by MTT assay; format: functional
# THP-1 [3] = test: Ratio of IC50 for mouse B16F10 cells to IC50 for human THP1 cells after 48 hrs by MTT assay; format: functional
SMILES,"IC50 (U-937; Homo sapiens, U-937, 48 h) [µM]",IC50 (THP-1 [1]) [µM],IC50 (B16-F10) [µM],IC50 (U-937; u-937) [µM],Ratio IC50 (THP-1 [2]),Ratio IC50 (THP-1 [3])
S=C(Nc1ccccc1)Nc1nc2ccccc2s1,> 50,36.5,> 50,–,–,–
Fc1ccc(NC(=S)Nc2nc3ccccc3s2)cc1,32,26.7,> 50,–,–,–
S=C(Nc1ccc(Cl)cc1)Nc1nc2ccccc2s1,> 50,39,> 50,–,–,–
Fc1ccc2nc(NC(=S)Nc3ccccc3)sc2c1,> 50,46.6,> 50,–,–,–
Fc1ccc(NC(=S)Nc2nc3ccc(F)cc3s2)cc1,16.2,34.6,47.7,–,–,–
Fc1ccc2nc(NC(=S)Nc3ccc(Cl)cc3)sc2c1,18.7,31.2,48.1,–,–,–
S=C(Nc1ccccc1)Nc1nc2c(Cl)cccc2s1,> 50,31.8,> 50,–,–,–
Fc1ccc(NC(=S)Nc2nc3c(Cl)cccc3s2)cc1,> 50,> 50,> 50,–,–,–
Cc1ccc2nc(NC(=S)Nc3ccccc3)sc2c1,> 50,> 50,> 50,–,–,–
Cc1ccc2nc(NC(=S)Nc3ccc(F)cc3)sc2c1,> 50,36.9,> 50,–,–,–
CCOc1ccc2nc(NC(=S)Nc3ccccc3)sc2c1,37.7,43.8,> 50,–,–,–
CCOc1ccc2nc(NC(=S)Nc3ccc(F)cc3)sc2c1,28.1,39.5,> 50,–,–,–
c1ccc2sc(Nc3nc4ccccc4s3)nc2c1,40,28.8,> 50,–,–,–
Clc1ccc2nc(Nc3nc4ccccc4s3)sc2c1,> 50,45.4,> 50,–,–,–
Fc1ccc2nc(Nc3nc4ccc(F)cc4s3)sc2c1,27.4,17.5,47.5,–,–,–
Fc1ccc2nc(Nc3nc4ccc(Cl)cc4s3)sc2c1,> 50,41,41.9,–,–,–
Fc1ccc2nc(Nc3nc4c(Cl)cccc4s3)sc2c1,> 50,36.2,> 50,–,–,–
Cc1ccc2nc(Nc3nc4ccccc4s3)sc2c1,48.4,34.2,> 50,–,–,–
CCOc1ccc2nc(Nc3nc4ccccc4s3)sc2c1,> 50,37.1,> 50,–,–,–
CCOc1ccc2nc(Nc3nc4ccc(F)cc4s3)sc2c1,26.6,39,33.2,–,–,–
Fc1ccc2nc(Nc3nc4ccccc4s3)sc2c1,40.6,> 50,> 50,43.5,–,–
Clc1cccc2sc(Nc3nc4ccccc4s3)nc12,> 50,> 50,29.5,–,–,–
Cc1ccc2nc(Nc3nc4ccc(F)cc4s3)sc2c1,> 50,> 50,29.6,–,–,–
COc1cc([C@@H]2c3cc4c(cc3[C@@H](O[C@@H]3O[C@@H]5CO[C@@H](C)O[C@H]5[C@H](O)[C@H]3O)[C@H]3COC(=O)[C@H]23)OCO4)cc(OC)c1O [ETOPOSIDE],–,–,18.7,–,9,9
